Numbering of substitutions follows the chain as printed.
How the values were obtained:
Format in all cases: biochemical
R47E PTP1B = molecular target: T1, R47E PTP1B (Homo sapiens, UniProt P18031, R47E); assay: PTP assay, R47E PTP1B
T1 sequence (P18031 1-321 R47E): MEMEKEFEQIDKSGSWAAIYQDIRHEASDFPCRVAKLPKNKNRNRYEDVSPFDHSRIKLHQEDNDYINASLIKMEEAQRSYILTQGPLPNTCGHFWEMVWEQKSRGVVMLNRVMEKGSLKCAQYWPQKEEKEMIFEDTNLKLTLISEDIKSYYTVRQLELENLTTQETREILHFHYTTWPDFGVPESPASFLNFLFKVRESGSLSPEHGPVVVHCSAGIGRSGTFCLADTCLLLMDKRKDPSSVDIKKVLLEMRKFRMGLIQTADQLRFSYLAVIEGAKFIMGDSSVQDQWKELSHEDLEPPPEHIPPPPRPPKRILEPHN
Summary of the method: (§1)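 E. coli-expressed catalytic domains were used: wild-type, R24M or R47E PTP1B (aa 1–321), and SHP-1 (aa 205–595). Reactions started with PTP (0.5–20000 nM final) and dephosphorylation was monitored continuously at 282 nm. kcat, KM and kcat/KM came from initial-rate fits (Michaelis–Menten, or V = kcat[E][S]/KM when KM >> [S]) or from fits of progress curves.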

PTPD1 = molecular target: T2, PTPD1 (Homo sapiens, UniProt Q16825); assay: Pre-steady-state; settings: 25 °C; initial phase not resolved, too fast for the instrument
T2 sequence (Q16825 875-1174): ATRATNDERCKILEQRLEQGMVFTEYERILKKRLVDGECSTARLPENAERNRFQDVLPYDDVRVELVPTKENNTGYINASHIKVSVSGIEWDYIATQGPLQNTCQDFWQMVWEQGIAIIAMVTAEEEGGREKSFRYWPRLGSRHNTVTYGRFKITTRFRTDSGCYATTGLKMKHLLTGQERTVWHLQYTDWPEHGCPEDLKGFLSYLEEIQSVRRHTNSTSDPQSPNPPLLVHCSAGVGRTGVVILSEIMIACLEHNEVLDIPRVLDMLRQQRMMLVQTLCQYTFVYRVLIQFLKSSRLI

R24M PTP1B = molecular target: T3, R24M PTP1B (Homo sapiens, UniProt P18031, R24M); assay: PTP assay, R24M PTP1B
T3 sequence (P18031 1-321 R24M): T1 sequence (P18031 1-321 R47E) with R24M, E47R
Summary of the method: as §1

PTP1B = molecular target: T4, PTP1B (Homo sapiens, UniProt P18031); assay: PTP assay, wild-type PTP1B; settings: WT PTP1B aa 1–321; pH 7.4
T4 sequence (P18031 1-321): T1 sequence (P18031 1-321 R47E) with E47R
Summary of the method: as §1

O=[N+]([O-])c1ccc(OP(=O)(O)O)cc1 [pNPP, p-nitrophenyl phosphate, reference compound]
Km (R47E PTP1B; R47E PTP1B aa 1–321, pH 7.4): 2800 ± 300 µM
kcat (R47E PTP1B; R47E PTP1B aa 1–321, pH 7.4): 16 ± 1 s⁻¹
kcat/KM x 10^7 (R47E PTP1B; R47E PTP1B aa 1–321, pH 7.4): 0.00057 x 10^7 M^−1 s^−1
WT/R47E (R47E PTP1B; ratio of kcat/KM, WT over R47E PTP1B (fold decrease by the mutation)): 1.2
k of initial phase (PTPD1): > 100 s⁻¹
Km (R24M PTP1B; R24M PTP1B aa 1–321, pH 7.4): 3 ± 0.1 µM
kcat (R24M PTP1B; R24M PTP1B aa 1–321, pH 7.4): 17 ± 1 s⁻¹
kcat/KM x 10^7 (R24M PTP1B; R24M PTP1B aa 1–321, pH 7.4): 0.00057 x 10^7 M^−1 s^−1
WT/R24M (R24M PTP1B; ratio of kcat/KM, WT over R24M PTP1B (fold reduction by the mutation)): 1.2
kcat/KM x 10^7 (PTP1B): 0.00069 x 10^7 M^−1 s^−1

Source: article PMC3954597 (Biochemistry, 2014)
